KCNK9 inh: blocks the human KCNK9 two-pore domain potassium channel; Q9NPC2; HEK293 KCNK9, FluxOR thallium flux fluorescence; active compounds read low; B-score at 10 µM; 1.2% of 310,000 active; AID 488922;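 active means ratio B-score over 3 SD below the library mean, with starting fluorescence within 5 SD of its mean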;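 further: negative B-score means less thallium flux so channel inhibition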
hERG rescue: hERG (human) protection from proarrhythmic block; Q12809; activation (rescue from dofetilide block), less the hit threshold, % at 10 µM; CHO-hERG, FluxOR thallium flux, dofetilide IC70 present; 0.51% of 310,000 active;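 active means activation above the mean of controls blocked by dofetilide plus 5 SD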;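 further: thallium influx through hERG after potassium depolarization seen as dye fluorescence rise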
Target sequence (Q12809 whole entry, looked up): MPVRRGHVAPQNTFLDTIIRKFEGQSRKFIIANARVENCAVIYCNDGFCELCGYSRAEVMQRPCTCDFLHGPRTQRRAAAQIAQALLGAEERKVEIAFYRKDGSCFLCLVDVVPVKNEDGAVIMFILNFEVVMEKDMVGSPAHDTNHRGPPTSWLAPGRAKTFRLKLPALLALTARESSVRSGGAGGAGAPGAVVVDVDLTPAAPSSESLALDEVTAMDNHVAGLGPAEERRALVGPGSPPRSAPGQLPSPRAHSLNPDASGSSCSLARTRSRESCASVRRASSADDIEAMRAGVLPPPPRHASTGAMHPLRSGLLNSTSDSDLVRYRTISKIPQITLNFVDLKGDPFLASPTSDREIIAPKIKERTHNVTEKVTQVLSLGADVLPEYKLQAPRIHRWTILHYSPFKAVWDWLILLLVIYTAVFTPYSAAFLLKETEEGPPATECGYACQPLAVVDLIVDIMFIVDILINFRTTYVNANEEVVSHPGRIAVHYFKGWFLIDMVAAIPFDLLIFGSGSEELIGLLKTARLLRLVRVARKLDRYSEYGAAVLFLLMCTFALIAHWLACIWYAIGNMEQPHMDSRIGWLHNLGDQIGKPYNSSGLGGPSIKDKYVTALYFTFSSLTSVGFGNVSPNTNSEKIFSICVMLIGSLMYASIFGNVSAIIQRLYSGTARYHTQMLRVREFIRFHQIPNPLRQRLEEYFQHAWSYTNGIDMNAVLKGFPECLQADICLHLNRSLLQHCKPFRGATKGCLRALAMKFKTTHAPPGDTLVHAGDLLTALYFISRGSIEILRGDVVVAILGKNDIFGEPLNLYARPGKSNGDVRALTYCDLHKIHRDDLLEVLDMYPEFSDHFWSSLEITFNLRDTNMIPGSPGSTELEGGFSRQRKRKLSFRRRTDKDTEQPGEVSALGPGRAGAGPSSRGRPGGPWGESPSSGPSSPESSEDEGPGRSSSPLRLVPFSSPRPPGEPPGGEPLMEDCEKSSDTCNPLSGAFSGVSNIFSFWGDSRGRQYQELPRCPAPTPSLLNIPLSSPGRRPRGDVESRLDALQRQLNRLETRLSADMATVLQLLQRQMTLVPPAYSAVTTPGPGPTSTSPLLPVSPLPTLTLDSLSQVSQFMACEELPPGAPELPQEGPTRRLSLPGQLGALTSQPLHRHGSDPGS
KCNK3 block: human KCNK3 channel inhibition, primary screen. B-score at 10 µM. O14649. CHO-KCNK3 thallium flux, FluxOR fluorescence; active compounds read low. 0.84% of 340,000 active;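 active means B-score under library mean minus 4 SD, starting fluorescence ratio at most library mean plus 5 SD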;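 further: more negative B-score means stronger inhibition of thallium flux through KCNK3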
Cl transport mod: KCC2 (human) Cl- transport modulation. Q9H2X9. 2.2% of 190,000 active. B-score of Tl+ flux slope (higher = more flux/activation; lower = inhibition) at 10 µM. KCC2 cells, thallium flux FluoZin-2 fluorescence;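 active means thallium flux slope and its plate-corrected score both differing from the plate sample mean at a set confidence after two filtering rounds, in either direction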;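 further: slope of fluorescence scaled to starting intensity during 10 to 20 s after thallium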
KCNQ1 block: blocks the human KCNQ1 potassium channel; B-score at 10 µM; P51787; AID 2642; 1.3% of 310,000 active; CHO-K1 KCNQ1, FluxOR thallium flux fluorescence; active compounds read high;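 active means compounds whose thallium flux B-score, printed positive for inhibition, exceeds three library SD while starting fluorescence stays within three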;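 further: channel opened by potassium depolarization with thallium stimulus after 20 min compound exposure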
KCNQ1 act: human KCNQ1 channel potentiation or activation; P51787; CHO-K1 KCNQ1, thallium flux FluxOR fluorescence; active compounds read high; 0.35% of 310,000 active; B-score at 10 µM;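 active means fluorescence ratio B-score, a plate-corrected score, at least three library SD, with initial intensity B-score within 5 SD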
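Assay system: stable KCNQ1 CHO-K1 line; medium: assay buffer, equal DMSO in all wells; timing: 90 min dye loading and 20 min compound exposure, both at room temperature; technique: kinetic FluxOR thallium fluorescence, 10-s 1-Hz baseline, 110-s post-stimulus read; read-out basis: B score of baseline-normalized fluorescence ratio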
KCC2 sec1: KCC2 (human) modulation, secondary assay; HEK293-KCC2, thallium flux, FluoZin2 fluorescence; active compounds read high; normalised thallium flux (F/F0 slope) at 10 µM; 15% of 3,700 active; shares compounds with Cl transport mod;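 active means thallium flux slope above the same plate's solvent-only control mean plus 3 SD; inconclusive means the two replicate wells disagree; inactive means no significant difference from solvent-only control wells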
KCC2 bumet counter: thallium flux despite bumetanide block in KCC2 cells, secondary assay 3. shares compounds with Cl transport mod. HEK293-KCC2 + bumetanide/ouabain, thallium flux FluoZin2; active compounds read high. normalized thallium flux at 10 µM. 49% of 3,700 active. AID 1714;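 active means thallium entry rate above the same plate's blocked-transporter control wells by more than 3 SD; inconclusive means the two repeat wells disagree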;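 further: raw slope of fluorescence over initial fluorescence between 10 and 20 s after thallium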
KCC2 sec2: confirmation of human KCC2 transport modulators. shares compounds with Cl transport mod. HEK293-KCC2, thallium flux FluoZin2 fluorescence; actives lie on both sides; F/F0 rise rate, 10–20 s post-thallium. normalized thallium flux at 10 µM. 23% of 3,700 active. AID 1715;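 active means thallium flux slope more than 3 SD above or below the plate's solvent-only control mean, mostly below; inconclusive means the two repeat wells disagreed; inactive means no significant shift from solvent-only controls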
HEK counter1: counter-screen for KCC2 modulators: effect in parental HEK293 cells. thallium flux rate (normalised fluorescence) at 10 µM. thallium flux FluoZin2, ouabain; baseline-ratio fluorescence slope, 10–20 s after thallium. 46% of 3,700 active. shares compounds with Cl transport mod;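 active means thallium flux rate significantly above the same plate's solvent-only control wells, beyond their mean plus 3 SD; inconclusive means the two replicate wells gave conflicting results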
KCC2 ouabain: confirmation of human KCC2 modulators with ouabain; raw Tl+ flux slope (below DMSO = inhibition, above = activation) at 10 µM; shares compounds with Cl transport mod; HEK293-KCC2, thallium flux FluoZin2 fluorescence; bidirectional: low = inhibitor, high = activator; 48% of 3,700 active;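 active means thallium flux slope beyond 3 SD from same-plate DMSO control mean in most replicates, usually higher, sometimes lower; inconclusive means repeat tests gave conflicting results; inactive means no significant difference from controls in most replicates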;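 further: slope of initial-normalized fluorescence between seconds 10 and 20 after thallium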
HEK counter2: parental HEK flux effect, counter-screen 2; shares compounds with Cl transport mod; HEK293 parental, thallium flux FluoZin-2 fluorescence slope; thallium flux slope at 10 µM; 33% of 3,700 active; AID 1718;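 active means thallium flux slope above the same plate's solvent-control mean plus 3 SD in both duplicate wells; inconclusive means duplicate wells that disagreed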;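 further: run without ouabain in cells lacking the KCC2 cotransporter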
Hits are given with their value. Hits are enriched below; roughly 4.1% of the tested compounds scored in any of these assays.

For O=C(c1cc(COc2ccc(F)cc2Cl)on1)N1CCC(c2ccncc2)CC1 the results were KCNK9 inh inactive, hERG rescue inactive, KCNK3 block inactive, Cl transport mod -6.3, KCNQ1 block inactive, KCNQ1 act inactive, KCC2 sec1 inactive, KCC2 bumet counter inactive, KCC2 sec2 inactive, HEK counter1 inactive, KCC2 ouabain 0.014 and HEK counter2 inactive.
For Cc1ccccc1NC(=S)N=Nc1c(O)n(C)c2ccc(S(=O)(=O)N3CCOCC3)cc12 the results were KCNK9 inh inactive, hERG rescue inactive, KCNK3 block inactive, Cl transport mod 15, KCNQ1 block inactive, KCNQ1 act inactive, KCC2 sec1 inactive, KCC2 bumet counter 0.07, KCC2 sec2 inactive, HEK counter1 0.023, KCC2 ouabain inconclusive and HEK counter2 inconclusive.
Screening COc1ccc(C(=O)CC(=O)C(=O)Nc2ccccc2OC)cc1 returned KCNK9 inh inactive, hERG rescue inactive, KCNK3 block inactive, KCNQ1 block inactive and KCNQ1 act inactive.
For O=C(Nc1ccc(-c2nc3ccccc3[nH]2)cc1)c1ccccc1NS(=O)(=O)c1ccc(F)cc1 the results were KCNK9 inh inactive, hERG rescue inactive, KCNK3 block inactive, Cl transport mod -4.6, KCNQ1 block inactive, KCNQ1 act inactive, KCC2 sec1 inactive, KCC2 bumet counter inactive, KCC2 sec2 inactive, HEK counter1 inactive, KCC2 ouabain 0.015 and HEK counter2 inactive.
COc1ccc(NC(=O)CCCCCN2C(=O)CCC2=O)cc1Cl was read as KCNK9 inh inactive, hERG rescue inactive, KCNK3 block inactive, KCNQ1 block inactive, KCNQ1 act inactive, KCC2 sec1 inactive, KCC2 bumet counter inconclusive, KCC2 sec2 inactive, HEK counter1 inactive, KCC2 ouabain inactive and HEK counter2 inactive.
`O=C(NCc1ccccn1)NC12CC3CC(CC(C3)C1)C2` gave KCNK9 inh inactive, hERG rescue inactive, KCNK3 block inactive, Cl transport mod inactive, KCNQ1 block inactive and KCNQ1 act inactive.
`Fc1ccc(-c2csc(=S)[nH]2)cc1` gave KCNK9 inh inactive, hERG rescue 48, KCNK3 block inactive, Cl transport mod 83, KCNQ1 block inactive, KCNQ1 act 35, KCC2 sec1 0.039, KCC2 bumet counter 0.11, KCC2 sec2 0.047, HEK counter1 0.075, KCC2 ouabain 0.087 and HEK counter2 0.025.
`Nc1nccc(-c2ccc(-n3cnc4ccccc43)cc2)n1` gave KCNK9 inh inactive, hERG rescue inactive, KCNK3 block inactive, Cl transport mod inactive, KCNQ1 block inactive and KCNQ1 act inactive.
For Cc1ccc(SCCNC(=O)c2ccc(C)c(S(=O)(=O)Nc3ccccc3C)c2)cc1 the results were KCNK9 inh inactive, hERG rescue inactive, KCNK3 block inactive, KCNQ1 block inactive, KCNQ1 act inactive, KCC2 sec1 inactive, KCC2 bumet counter inconclusive, KCC2 sec2 inactive, HEK counter1 inactive, KCC2 ouabain 0.015 and HEK counter2 inactive.
For CC1CCCCN1C(=O)c1c([N+](=O)[O-])cnn1C (configuration not stated) the results were KCNK9 inh inactive, hERG rescue inactive, KCNK3 block inactive, KCNQ1 block inactive and KCNQ1 act inactive.
`COc1ccc(CNC(=O)C(=O)NCC2OCCN2S(=O)(=O)c2cccs2)cc1` (configuration not stated) gave KCNK9 inh inactive, hERG rescue inactive, KCNK3 block inactive, Cl transport mod inactive, KCNQ1 block inactive and KCNQ1 act inactive.
For Cn1c(/C(C#N)=C/c2ccc(O)cc2)nc2ccccc21 the results were KCNK9 inh inactive, hERG rescue inactive, KCNK3 block inactive, Cl transport mod inactive, KCNQ1 block inactive and KCNQ1 act inactive.
For CC(C)(C)CC(=O)Nc1ccc(S(=O)(=O)NC2=NCCCCC2)cc1 the results were KCNK3 block inactive.
CN(C(=O)CSc1nc2cc(Cl)ccc2c(=O)n1Cc1ccco1)C1CCS(=O)(=O)C1 (configuration not stated) was read as KCNK9 inh inactive, hERG rescue inactive, KCNK3 block inactive, Cl transport mod 12, KCNQ1 block inactive, KCNQ1 act inactive, KCC2 sec1 inactive, KCC2 bumet counter 0.014, KCC2 sec2 inactive, HEK counter1 0.016, KCC2 ouabain inconclusive and HEK counter2 inactive.
`Cn1nc([N+](=O)[O-])nc1Sc1cccc2cccnc12` gave KCNK9 inh inactive, hERG rescue inactive, KCNK3 block inactive, Cl transport mod 7.6, KCNQ1 block inactive, KCNQ1 act inactive, KCC2 sec1 inactive, KCC2 bumet counter 0.023, KCC2 sec2 inactive, HEK counter1 0.013, KCC2 ouabain inactive and HEK counter2 inactive.
Screening CCCCCN1C/C=C\C(c2ccc(OC)cc2)N(Cc2ccc(F)cc2)C(=O)C1 (configuration not stated) returned KCNK9 inh inactive, hERG rescue inactive, KCNK3 block inactive, Cl transport mod -2.5, KCNQ1 block inactive, KCNQ1 act inactive, KCC2 sec1 inactive, KCC2 bumet counter inactive, KCC2 sec2 inconclusive, HEK counter1 inactive, KCC2 ouabain 0.017 and HEK counter2 inactive.
For CC(C)Oc1cccc(C(=O)C2CCCN(C(=O)c3ccccn3)C2)c1 (configuration not stated) the results were KCNK9 inh inactive, hERG rescue inactive, KCNK3 block inactive, KCNQ1 block inactive and KCNQ1 act inactive.
`O=C(c1ccc(S(=O)(=O)Cc2ccccc2F)c([N+](=O)[O-])c1)N1CCCCCC1` gave KCNK9 inh inactive, hERG rescue inactive, KCNK3 block inactive, Cl transport mod inactive, KCNQ1 block inactive and KCNQ1 act inactive.
For CCN(CC(=O)Nc1ccc(OC)cc1)C(=O)c1ccccc1Sc1ccccc1C#N the results were KCNK9 inh inactive, hERG rescue inactive, KCNK3 block inactive, KCNQ1 block inactive and KCNQ1 act inactive.

Screening data deposited in PubChem by several laboratories.
